Measured values from different studies.
Target: Eukaryotic elongation factor 2 kinase (EEF2K, Homo sapiens, UniProt O00418)

Cn1c2c(c3ccc(Cl)c(Cl)c31)C(C#N)C1(CCOCC1)NC2=O (stereo not shown) — ΔTm (thermal stability; DSF; 10 µM): -0.2 °C
CCN1CCN(Cc2ccc(NC(=O)c3ccc(C)c(Oc4ccnc5[nH]ccc45)c3)cc2C(F)(F)F)CC1 — inhibition (target engagement in cells; inhibitor; chemoproteomics; Huh-7; 10 µM): -20.2%
CCN(CC)CCNC(=O)c1c(C)[nH]c(/C=C2\C(=O)Nc3ccc(F)cc32)c1C — inhibition (enzyme activity; inhibitor; 0.3 µM): -15%
COc1cc(Nc2cnc(C#N)c(O[C@H](C)CN(C)C)n2)ncc1-c1cnn(C)c1 — remaining activity (enzyme activity; inhibitor; radiometric; 1 µM): 94%
Cn1c2c(c3ccc(Cl)c(Cl)c31)C(C#N)C1(CCNCC1)NC2=O (racemic) — ΔTm (thermal stability; DSF; 10 µM): 0 °C
CN(c1ncccc1CNc1nc(Nc2ccc3c(c2)CC(=O)N3)ncc1C(F)(F)F)S(C)(=O)=O — inhibition (enzyme activity; inhibitor; 1 µM): 0%
Oc1cccc(-c2nc(N3CCOCC3)c3oc4ncccc4c3n2)c1 — remaining activity (enzyme activity; inhibitor; 10 µM): 99%
COc1cc2ncnc(Nc3ccc(Oc4ccccc4)c(C)c3C)c2cc1OC — inhibition (enzyme activity; inhibitor; 1 µM): 1%
Nc1nc(NC2CCCCC2)sc1C(=O)c1ccccc1 — remaining activity (enzyme activity; inhibitor; 10 µM): 89%
CNC(=O)c1cc(Oc2ccc(NC(=O)Nc3ccc(Cl)c(C(F)(F)F)c3)cc2)ccn1 — inhibition (enzyme activity; inhibitor; 10 µM): -8%
CNc1cc(Oc2cc(C(=O)Nc3cc(N4CCN(C)CC4)cc(C(F)(F)F)c3)ccc2C)ncn1 — inhibition (target engagement in cells; inhibitor; chemoproteomics; Huh-7; 1 µM): -99.1%
Cn1c2c(c3ccccc31)C(C#N)C(C)(C)NC2=O (stereo not shown) — ΔTm (thermal stability; DSF; 10 µM): 0 °C
COc1cc(/C=C/C(=O)CC(=O)/C=C/c2ccc(O)c(OC)c2)ccc1O — activity vs control (enzyme activity; inhibitor; 1 µM): 98%
COc1cc2nccc(Oc3ccc(NC(=O)c4c5n(n(-c6ccc(F)cc6)c4=O)CCCC5)cc3)c2cc1OC — inhibition (enzyme activity; inhibitor; 0.1 µM): 8%
COc1cc(Cl)c(C(=O)N[C@@H](CN[C@H]2CC[C@@H](N)CC2)Cc2ccc(C#N)cc2)cc1-c1ccc(CN[C@H](C)c2ccc(C)cc2)o1 — remaining activity (enzyme activity; inhibitor; 1 µM): 80%
CC(C)(C)c1nc2c(s1)c1nc(N)ncc1c1ccc(NS(=O)(=O)c3c(F)cccc3F)c(F)c12 — remaining activity (enzyme activity; inhibitor; radiometric; 1 µM): 88%
